Rows were chosen to be rich in hits. Some 1.3% of all compounds tested hit in one or more screens of this group.
NTR1 agonist: activates human neurotensin receptor 1. NTR1-U2OS beta-arrestin-GFP spot imaging, agonist mode. P30989. actives 0.17% (n = 330,000). AID 493036. activation, % at 20 µM;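 active means activation at or above 40% of the spot to cytoplasm intensity ratio, with at least 20 cells analyzed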;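 further: 0% = DMSO without peptide and 100% = 100 nM NTR1 peptide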
Target sequence (P30989 whole entry, looked up): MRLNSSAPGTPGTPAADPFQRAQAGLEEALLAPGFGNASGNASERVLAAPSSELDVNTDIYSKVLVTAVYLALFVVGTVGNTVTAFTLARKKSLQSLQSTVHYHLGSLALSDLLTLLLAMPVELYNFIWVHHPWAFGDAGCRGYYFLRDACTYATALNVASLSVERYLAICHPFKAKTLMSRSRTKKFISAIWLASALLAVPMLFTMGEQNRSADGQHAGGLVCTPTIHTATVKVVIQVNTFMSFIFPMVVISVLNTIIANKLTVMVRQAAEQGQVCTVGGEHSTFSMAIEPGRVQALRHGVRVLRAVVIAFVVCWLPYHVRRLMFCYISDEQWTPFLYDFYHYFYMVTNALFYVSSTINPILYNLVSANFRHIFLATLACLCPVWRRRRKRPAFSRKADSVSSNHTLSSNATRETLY
PLC-beta3 inh: blocks human PLC-beta3 enzyme activity | Purified PLC-beta3, fluorogenic substrate, fluorescence | Q01970 | actives 0.18% (n = 370,000) | inhibition, % at 12.2 µM | AID 720704; in the data active means inhibition above about 11%;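 further: 0% = median of compound wells on plate and 100% = full blocker control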
PLCg1 inh: inhibitors of human phospholipase C gamma1; purified PLC-gamma1, fluorogenic substrate, fluorescence; P19174; actives 0.84% (n = 370,000); inhibition, % at 12.2 µM
Arrestin-AP2 inh: inhibitors of human beta-arrestin and AP2 interaction. actives 0.31% (n = 340,000). FITC-arrestin peptide / GST-AP2 beads, flow cytometry; AP2 beta2 appendage carries R879A mutation. inhibition, % at 10 µM. AID 504490;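 active means inhibition above a set limit, near 3 SD of compounds lacking own fluorescence, cut at about 54% in these data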;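 further: plate controls were DMSO wells for no effect and 5 µM unlabelled arrestin peptide for full effect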
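Material – AP2 appendage R879A on GSH beads · Buffer or medium – PBS with 0.05% Tween 20 and 0.1% BSA · Probe or stimulus – fluorescein-tagged arrestin peptide at 50 nM final · Incubation – compound with beads 12 min RT, then probe 1 h RT · Detection – high-throughput flow cytometry of beads, ex 488, em 535 nm · Evaluation – percent response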
PLCgamma1 ctr: inhibits human PLC-gamma1 in PLC-beta3 counter-screen | actives 3.1% (n = 3,300) | purified PLC-gamma1, fluorogenic substrate, fluorescence | shares compounds with PLCg1 inh | inhibition, % at 12.3 µM | AID 743258
PLCb3 confirm: confirmation of human PLC-beta3 inhibitors | shares compounds with PLCg1 inh | purified PLC-beta3, fluorogenic substrate fluorescence | inhibition, % at 12.3 µM | actives 1% (n = 3,300); in the data active means inhibition above about 11%
Numbers without * were called inactive; . = no result given. Unless noted, no stated cut-off is given here; in the data, active means inhibition above about 9.5%; inactive means the rest.

SMILES	NTR1 agonist	PLC-beta3 inh	PLCg1 inh	Arrestin-AP2 inh	PLCgamma1 ctr	PLCb3 confirm
CCOc1cc(CNCc2ccccc2)ccc1OCc1ccc(Cl)cc1	7.6	1.3	17.2*	0.0	-1.0	-1.3
COc1ccccc1-c1cccc2c3c([nH]c12)[C@@H]1C[C@H]2[C@@H](C(=O)N1CC3)[C@H](C)ON2C	.	-73.4	-54.1	.	.	.
CC1CC(C)CN(C(=O)Cn2c(=O)n(CCCC(=O)NCc3ccco3)c(=O)c3sccc32)C1 (stereo not drawn)	-0.5	-1.9	-0.3	32.5	.	.
CN(Cc1ccccc1)C(=O)c1cccc(NC(=O)Cc2ccc(NC(=O)C3CCCN(C(=O)c4ccccc4)C3)cc2)c1 (stereo not drawn)	.	5.2	12.5*	-3.3	-3.4	-0.4
COCCNC(=O)CN(C(=O)CCC(=O)Nc1ccccn1)c1cc(C)ccc1C	-0.8	9.5	12.6*	35.0	9.3	-1.4
O=C(O)CNC(=O)C1(NC(=O)OCc2ccccc2)CCCC1	.	17.4*	8.4	7.5	-3.1	0.1
CCOC(=O)c1ccccc1NC(=O)COC(=O)c1ccc(C)c(S(=O)(=O)N2CCOCC2)c1	0.5	1.1	0.2	-4.8	.	.
COc1ccc(CN2C[C@H](COCc3ccccc3)Oc3cccc(N4CCCC4)c3S2(=O)=O)cc1	.	-1.5	0.1	.	.	.
CC(=O)Nc1ccc(N2C(=O)CSC2c2ccc(F)cc2)cc1 (stereo not drawn)	0.3	1.0	-0.2	0.2	.	.
O=C(N/N=C/c1cccc(F)c1)c1c(O)c2c([nH]c1=O)CCCC2	0.7	12.1*	6.0	27.8	-1.7	-0.1
Cc1c(C(=O)NCc2cccnc2)sc2ncn(CC(=O)N3CCCCC3C)c(=O)c12 (stereo not drawn)	.	2.5	10.6*	1.2	-5.9	-4.5
CCOc1cc(NC(=O)C2CC2)c(OCC)cc1NC(=O)c1ccccc1OCC	12.0	-34.4	-30.5	-5.7	.	.
O=C(NNC(=O)c1csc(-c2cccnc2)n1)c1ccccc1	0.4	-4.7	9.6*	20.9	-1.9	1.1
CCc1ccc(NC(=O)Cc2ccc(NC3=NC4CS(=O)(=O)CC4S3)cc2)cc1 (stereo not drawn)	-2.1	0.6	1.6	0.2	.	.
Cc1ccc(C)c(NC(=O)CSc2nnc(C)c(=O)n2N)c1	-1.2	-2.1	1.4	3.7	.	.
C=CCOC(=O)N[C@H](c1cccc(OC)c1)[C@H](C)/C=C/CC(=O)OC	.	1.0	0.5	.	.	.
CCC(C)[C@H](NC(=O)Nc1cccc(Br)c1)C(=O)OC (stereo partly drawn)	-0.8	9.4	12.6*	0.5	-5.9	-1.1
Cc1cc(C)c(OCCCCN(C)Cc2ccccc2)c(C)c1	1.4	0.6	13.4*	-6.4	-3.1	1.1
Cc1cccc(CNC(=O)NC2CCCCN(Cc3cccc(Cl)c3)C2=O)c1 (stereo not drawn)	.	-0.5	-0.9	.	.	.
Cc1c(N2C(=O)c3cccc4cccc(c34)C2=O)c(=O)n(-c2ccccc2)n1C	-0.7	12.4*	9.8*	-15.0	13.5*	5.4
Cn1c(SCC(=O)NC2(C#N)CCCCC2)nnc1-c1cccnc1	-1.1	-1.5	12.0*	3.2	-8.5	-4.9
O=C(NCCc1ccccc1)OCc1cn(-c2ccc(F)cc2)nn1	.	-5.1	-1.4	.	.	.
O=C(Cc1ccc(Cl)cc1)NC1CCCN(Cc2ccccc2F)C1 (stereo not drawn)	2.2	-2.3	11.8*	-12.1	-3.3	2.1
COc1ccccc1/C=C1/C(=O)N(c2ccccc2)N=C1C	-0.8	0.3	28.0*	5.8	-7.1	-2.9
Nc1[nH]c(C(=O)c2ccccc2)c(-c2ccc(Cl)cc2Cl)c1C(=O)c1cccs1	.	-9.4	-6.5	.	.	.
SMILES	NTR1 agonist	PLC-beta3 inh	PLCg1 inh	Arrestin-AP2 inh	PLCgamma1 ctr	PLCb3 confirm
CC(CCN1CCC(C(O)(c2ccccc2)c2ccccc2)CC1)Oc1cc(F)cc(C#N)c1 (stereo not drawn)	.	3.6	11.5*	.	8.3	3.3
C/C(=C1\SC(N2CCOCC2)=NC1=O)c1ccc(C)cc1	0.2	5.8	10.4*	4.0	-2.7	4.8
Nc1[nH]c(C(=O)c2ccccc2)c(-c2ccccc2Cl)c1C(=O)NCCc1c[nH]c2ccccc12	.	-15.9	-13.9	.	.	.
CCCN(CC1CC1)C(=O)CNc1nnnn1-c1ccccc1	.	4.2	1.0	.	.	.
CCN(Cc1ccccc1)C(=O)CCCN1C(=O)COc2ccc(C)cc21	.	-1.2	-1.2	.	.	.
CCC(C)NC(=O)C1(O)c2ccccc2NC(=O)N1c1ccc(C)c(C)c1 (stereo not drawn)	-1.4	6.8	11.4*	4.1	-7.2	-19.5
CC1=C(C(=O)OC(C)C)C(C2CC=CCC2)NC(=O)N1 (stereo not drawn)	-0.7	2.8	11.8*	1.4	-3.6	-0.5
C=CCOC(=O)N[C@H](c1ccccc1)[C@H](C)/C=C/CC(=O)OC	.	1.9	0.4	.	.	.
Cc1c(-c2ccccc2)nc2ccccc2c1C(=O)NCc1cccs1	2.3	14.3*	3.6	10.7	-2.6	-1.6
CC(C)c1ccc(NC(=O)c2cccc(NC3=NC4CS(=O)(=O)CC4S3)c2)cc1 (stereo not drawn)	6.3	0.0	9.6*	-6.2	1.8	-1.4
O=S1(=O)c2ccc(Br)cc2OC[C@H](Cc2ccccc2)N1Cc1cn(CCC2OCCO2)nn1	.	-1.6	-1.6	.	.	.
Cc1ccc(-c2cc(-c3nnc(SCc4cccc5ccccc45)n3N)[nH]n2)cc1	.	0.5	7.7	.	.	.
COc1cc(NC(=O)Cc2ccccc2)c(C(=O)O)cc1OC	0.5	-2.9	-1.4	6.5	.	.
CC(=O)Nc1ccc(N2C(=O)CSC2c2c(F)cccc2Cl)cc1 (stereo not drawn)	-2.4	14.3*	8.3	8.9	-2.4	-1.8
O=C1C(Nc2ccc(O)cc2)=C/C(=N/S(=O)(=O)c2cccs2)c2ccccc21	.	6.6	20.3*	0.9	29.1*	10.9*
Cc1ccc(CNC(=O)Cc2ccc(NC3=NC4CS(=O)(=O)CC4S3)cc2)cc1 (stereo not drawn)	4.7	-0.9	3.3	0.7	.	.
S=C(Nc1ccccc1Br)OCCN1CCCC12CCC(c1ccccc1)CC2 (stereo not drawn)	.	-2.8	-1.6	.	.	.
Cc1cc(NC(=O)c2ccccc2)ncc1NC(=O)c1cccs1	0.1	16.3*	-1.6	2.3	-8.2	9.3
NC(CCc1ccccc1)c1csc(NC(=O)Nc2ccccc2Oc2ccccc2)n1 (stereo not drawn)	.	6.2	16.5*	.	-1.2	-3.4
COc1ccc(C2Nc3ccc4ccccc4c3-c3c2c(=O)oc2ccccc32)cc1 (stereo not drawn)	2.9	-110.3	-75.4	8.6	.	.
COc1ccc(OC)c(NC(=O)COC(=O)Cc2ccc(-c3ccccc3)cc2)c1	5.3	1.1	14.3*	2.2	-8.0	-5.7
CCC(=O)N(C)C[C@@H]1[C@H](c2ccc(C3=CCCCC3)cc2)[C@H](CO)N1C(=O)CC	.	0.0	-0.1	.	.	.

High-throughput results from PubChem.
